The text below walks through data of the EternaBench riboswitch data.

The test system of this series is MS2 coat protein. Nature of the series: apparent Kd, MS2 coat protein; higher = weaker binding; RNA-MaP array. The procedure, abridged: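 For each design, the apparent Kd is the median of binding-curve fits across its clusters. Designs measured on fewer than 10 clusters were dropped. The RNAs were transcribed from sequenced DNA templates on an Illumina sequencing chip and incubated at room temperature, with or without input ligand, with fluorescently labeled MS2 coat protein at 1.5 nM to 3 μM.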

[1] abbreviates: designed as: OFF switch for flavin mononucleotide, no ligand.
The mark [2] stands for this setting: ligand present: flavin mononucleotide, designed as: OFF switch for flavin mononucleotide.
Setting [3] is: designed as: ON switch for flavin mononucleotide, no ligand.
Setting [4] is: ligand present: flavin mononucleotide, designed as: ON switch for flavin mononucleotide.
Where [5] appears, read: designed as: ON switch for tryptophan, no ligand.
Setting [6] is: ligand present: tryptophan, designed as: ON switch for tryptophan.

For the sequence “CUUCAGGCGGAGGAUAUCUUACAGUUAUCGUACAGAGAAGGCCGCACAUGAGGAUCACCCAUGUCAGGCGACUU”, the “apparent Kd” value is, setting by setting: under setting [1], 29.8 nM; under setting [2], 162 nM.

With “GGAUAACCGAAGAAGGAGGUUUGUAUGGAAUACCUAGGAUAUUCGCGAGCGUGGGCCACAUGAGGAUCACCCAUGUCGGCAGUU”, the “apparent Kd” value under setting [1] was 12.8 nM and the “apparent Kd” value under setting [2] amounted to 10.4 nM.

With “AAGAAGUACCAGAAGGGAGGAGGAAAUCUACAUGAGGAUCACCCAUGUACUUGCGGAUUUAAAUCUCAGGAUAUGGGAUACACA”, the “apparent Kd” value came to 49.7 nM under setting [3] and 12.9 nM under setting [4].

Take “ACUAUUCAUUAUGGCACAUGAGGAUCACCCAUGUAGUGCGAACAGGAUAUACAAAAGAAUGUCAAGUAGAAGGGUUCCAGGUUC”: the “apparent Kd” value under setting [3] was determined as 28 nM and the “apparent Kd” value under setting [4] amounted to 19.8 nM.

For the sequence “UAAUGCAUAACAUGAGGAUCACCCAUGUAGUAAAAUGGUGGUUAGGAUAUAGCACGUGAAUCGACCUAGAAGGAACGUCCUUAC”, the “apparent Kd” value is, setting by setting: under setting [1], 33.3 nM; under setting [2], 30 nM.

As to “CACAAACCAGAGAAGGCCCUAAGAGUAUAGAGAAUACGAAACAUGAGGAUCACCCAUGUCAUAUGGGAGGAUAUCAACAAGAUU”, the “apparent Kd” value was 135 nM under setting [3] and 11.3 nM under setting [4].

Consider “AUUCGGUCAGGAUAUAGCGCACGCCGACGAACAUGUGGCGGCUAGAAGGGACAUGAGGAUCACCCAUGUCGGGC”, for which the “apparent Kd” value was 8.41 nM under setting [1] and 10.7 nM under setting [2].

Consider “UGGUACAUGAGGAUCACCCAUGUCCUCAUCCGAGGACCGGUACGGCCGCCACUCGAAAUUGCGAUCGGCACAAAACAAAUGCUUG”, for which the “apparent Kd” value is, setting by setting: under setting [5], 142 nM; under setting [6], 143 nM.

Consider “GAUUGGCUAGGAUAUACAGUGUCUAAGUCGACACCGUGAUAACAUGAGGAUCACCCAUGUAGAAGGAGCACAAA”, for which the “apparent Kd” value is 6.78 nM under setting [1] and 11.4 nM under setting [2].

In the case of “CGAUACAAAUAAAGCGUUCGUCCGCCAGAUACCAGAUUCAUUUCCAUCCCUUGGCAGCUGUCGACAUGAGGAUCACCCAUGUUUG”, the “apparent Kd” value (designed as: OFF switch for theophylline, no ligand) was 18.3 nM and the “apparent Kd” value (ligand present: theophylline, designed as: OFF switch for theophylline) amounted to 20.9 nM.

For the sequence “CCGGAAUUGCAGGAUAUACGCAAACCACAUGCUGUAGAAGGGCAAACAUGAGGAUCACCCAUGUGGUCGAGCAG”, the “apparent Kd” value was 13.4 nM under setting [1] and 17.9 nM under setting [2].

As for “UCGAUACCUCUAAUGAAGACAUGAGGAUCACCCAUGUUUAACAGAAGGUAGUCGGGAAGAUAGACUAAGGAUAUGUUGCAGGUG”, the “apparent Kd” value runs as follows: under setting [1], 9.63 nM; under setting [2], 24.3 nM.

“AGCACAAAGUAGAAGGGUAGCACCGAUUUUCAUACAGGAUAUACGAAGGCAGGGUCAACAUGAGGAUCACCCAUGUUACCGCUU”: the “apparent Kd” value was found to be 5.59 nM under setting [3] and 5.39 nM under setting [4].

As for “AGGAAACAUGAGGAUCACCCAUGUGAGGAUAUACAAAAGAGCGAAAGAAGAAAUUAAUGUAGAAGGCACGUCAA”, the “apparent Kd” value under setting [1] turned out to be 15.1 nM and the “apparent Kd” value under setting [2] turned out to be 13.3 nM.

On to “AGUGGACUGAGGCAGGAUAUCUAUUCAGGAACAUGAGGAUCACCCAUGUCAUGAAAUGACUCGUGAGAGAAGGGCCGUCAACUUAU”, for which the “apparent Kd” value stood at 22.9 nM under setting [3] and 29.5 nM under setting [4].

“AUUUUGGGAGGAUAUACAUGAGGAUCACCCAUGUUUUAGAACGUAAGAGAAUCCGGAGGUAGAAGGCCCUUCUG”: the “apparent Kd” value came out at 180 nM under setting [1] and 212 nM under setting [2].

For the sequence “AACAAGGACAGAGGAUAUAUCAACAUUGAAGUAAUAGAAGGCUGAGAGAAUGAGACUCAUAAACAUGAGGAUCACCCAUGUAAC”, the “apparent Kd” value runs as follows: under setting [1], 82.2 nM; under setting [2], 81.4 nM.

In the case of “UUAGAAUACUAAGGAUAUGAUUAUGGCGCACCGCUGUCCGGUGUACAUGAGGAUCACCCAUGUAAUCAGAAGGUAGACUUGUCC”, the “apparent Kd” value reads like this: under setting [3], 9.94 nM; under setting [4], 8.91 nM.

“GGGAUGUUAGGAUAUGCUGGUUAAAAGAGAUUAAUACUCUAGCAGAAGGAACAUGAGGAUCACCCAUGUAGACA”: the “apparent Kd” value is, setting by setting: under setting [1], 10.6 nM; under setting [2], 26.4 nM.

Consider “AACAAGUAGGAGAAGGUAGAUGAGACUGUGCACUAAGGAUAUCCAUACAUGAGGAUCACCCAUGUCUGGACUAGUAUAUGGACA”, for which the “apparent Kd” value is, setting by setting: under setting [1], 5.74 nM; under setting [2], 5.69 nM.

With “UCUAAACAUGAGGAUCACCCAUGUGAUUUACUCGCAGGAUAUGAGAGCUUGCACACGCAAUCAGAAGGGCGUCGAA”, the “apparent Kd” value runs as follows: under setting [3], 36.6 nM; under setting [4], 28.7 nM.

On to “AAGGUCCAAGAGAAGGCGCUCAUGGGAUCAAGACAUGAGGAUCACCCAUGUUGGCGCAGCACAAGCGAGGAUAUCUCCACCGGC”, for which the “apparent Kd” value by setting is: under setting [3], 420 nM; under setting [4], 330 nM.

With “GGCGUGUACACAGGAUAUGAUACAUGAGGAUCACCCAUGUUCGCGCUGGAUCUACGUGAGAACGAUCAGAAGGGUGCUGCAGGG”, the “apparent Kd” value amounted to 398 nM under setting [3] and 229 nM under setting [4].

With “AGAUCACAUGAGGAUCACCCAUGUCAGGAACUAAGGUACGCUAGAAGGCCGGAUAUGCGGGAAGCGGAGGAUAUAGCAAGCAUC”, the “apparent Kd” value by setting is: under setting [3], 40.8 nM; under setting [4], 19.6 nM.

With “UAUUGGAUGACAGGAUAUCUACGAAGAAGUUGACAUGAGGAUCACCCAUGUAGGGUGUGGAGCAUAGAGAAGGGUCAGAACCUC”, the “apparent Kd” value under setting [1] was determined as 702 nM and the “apparent Kd” value under setting [2] is 440 nM.

In the case of “CCGGAGACCGUGUCAGCGGAAGCAAGAACACGAGGACCGGUACGGCCGCCACUCGAAAGAAGACAUGAGGAUCACCCAUGUCCAU”, the “apparent Kd” value runs as follows: (designed as: OFF switch for tryptophan, no ligand) 12 nM; (ligand present: tryptophan, designed as: OFF switch for tryptophan) 13.9 nM.

For the sequence “CACAAGUCGUAGGAUAUCACCACAAAUAGCUGCUGAGAAGGACGGACAUGAGGAUCACCCAUGUGUUCCGCAAU”, the “apparent Kd” value was found to be 14.8 nM under setting [1] and 23.8 nM under setting [2].

As to “CUGAAGUCUGACCCUCGAAACAUGAGGAUCACCCAUGUAGUCAGAAGGCGAUUGUGAGCAGGAAUCGAGGAUAUGAACUAGUUU”, the “apparent Kd” value by setting is: under setting [1], 7.72 nM; under setting [2], 10 nM.

In the case of “GCGGUCCACUUGGAUACCAGCAGAUUAAUAAACAUGAGGAUCACCCAUGUAAGCGCCUUGUGCCCUUGGCAGCCAGGGUGGUCAG”, the “apparent Kd” value by setting is: (designed as: ON switch for theophylline, no ligand) 83.8 nM; (ligand present: theophylline, designed as: ON switch for theophylline) 46.3 nM.

As to “AGUUGAGGAGGAUAUACAUGAGGAUCACCCAUGUGACUGUGUCUGUUGCGCUGGAUCGGUAGAAGGCCUUAGUA”, the “apparent Kd” value is, setting by setting: under setting [1], 12.2 nM; under setting [2], 16.4 nM.

For “GUUUUGGUACGAGGAUAUAAUGCCCUUGGAGAGUUAGAAGGCGUACGGGCUGUCCAUUAGAUACAUGAGGAUCACCCAUGUGAG”, the “apparent Kd” value is, setting by setting: under setting [1], 14.7 nM; under setting [2], 12.2 nM.

Turning to “UACCUUAGCAACAUGAGGAUCACCCAUGUUUGGUGGCGAAUUAGAAGGGACAGCAUUUAUACAAGUCAGGAUAUAAUUUAGGGA”, the “apparent Kd” value reads like this: under setting [1], 16.5 nM; under setting [2], 11.6 nM.

“UAGAGGUACGUUGGCGAACAUGAGGAUCACCCAUGUAAAUGAAGAAGGUGUGUUGCGCAAAACGACAAGGAUAUUCAAGACAUC”: the “apparent Kd” value by setting is: under setting [3], 83.4 nM; under setting [4], 50.7 nM.

For “UACCUUAUGGAGAAGGCACGUCUCAGAGGAGCAACAUGAGGAUCACCCAUGUACCUGGGCUGAAGUGAGGAUAUCCAAAUCCCA”, the “apparent Kd” value under setting [3] came to 14.4 nM and the “apparent Kd” value under setting [4] was 7.18 nM.

Take “UGGUAGUUGGAGAAGGGAUCGUCGGAACCCAGAUCAGGAUAUCCGACUACAUGAGGAUCACCCAUGUCCUAUCAGUACAAGUAC”: the “apparent Kd” value by setting is: under setting [1], 20.2 nM; under setting [2], 41 nM.

In the case of “UUCUGGCCGCAGAAGGAGGAUCUGGUUGAAAUCCUAGGAUAUGCAUCUAACCACUGGUCCACAUGAGGAUCACCCAUGUCAGAC”, the “apparent Kd” value by setting is: under setting [1], 16.3 nM; under setting [2], 12.4 nM.

Take “AGUUUUAUCGUGUAGGAUAUGGGAUAAUCAACAUGAGGAUCACCCAUGUCAUGAGUGACAAGCGACCAGAAGGACACCAAUACAAC”: the “apparent Kd” value by setting is: under setting [3], 400 nM; under setting [4], 55.8 nM.

Turning to “AGUAAAGUAGAAGGAUAUCACGAACAUGAGGAUCACCCAUGUUAAGAUCGGCGUGAGACAACAGAUGAGAAGGACUAAUAUGCU”, the “apparent Kd” value under setting [1] was 10.9 nM and the “apparent Kd” value under setting [2] came out at 10.2 nM.

In the case of “CAGGGACAUGAGGAUCACCCAUGUAAGGAUAUGCCCAAAAGAGCGACUACUAAAGGAGGCAGAAGGUACGAACG”, the “apparent Kd” value was found to be 28.6 nM under setting [1] and 31.6 nM under setting [2].

Consider “CCAGGACAUGAGGAUCACCCAUGUACGGUCAGCGAAGGAUAUAUUGCGUGGCGAGUGCUGAUAGAAGGUCGUAAAC”, for which the “apparent Kd” value is, setting by setting: under setting [3], 15 nM; under setting [4], 10.9 nM.

With “GAGGCGAAGGAGAAGGCCGCCAGUAAAGGUGACCGUAACAUGAGGAUCACCCAUGUGGAAUAAACGGAGGAUAUCCCUUCUCAG”, the “apparent Kd” value stood at 19 nM under setting [1] and 21.8 nM under setting [2].

“AAAAUGGAUUGAACAUGAGGAUCACCCAUGUCCUGCCCGCAUUAGGAUAUCGAUAACUUGAGUACCGAGAAGGAAUGAUGAUCG”: the “apparent Kd” value under setting [3] turned out to be 12.6 nM and the “apparent Kd” value under setting [4] was found to be 13.2 nM.

For “GCUCAGGAAGGAUAUACUGAAGCUAACAUGAGGAUCACCCAUGUCCUAGGUAAGUAUCUGGUAGAAGGUCCGCGUA”, the “apparent Kd” value is, setting by setting: under setting [1], 24.9 nM; under setting [2], 32.5 nM.

Take “UUCUUGUCAGGAUAUGGCCCAGAGUCUAAGGCACCGAACGGCCAGAAGGGACAUGAGGAUCACCCAUGUAUCCU”: the “apparent Kd” value reads like this: under setting [1], 16.3 nM; under setting [2], 82.8 nM.

“GACUUGCAAGAGAAGGCGGCCACCAAUCAUCGGAGUGUAAACUCUACAUGAGGAUCACCCAUGUCCGAGGAUAUCUUCAUCAGU”: the “apparent Kd” value under setting [3] came to 59.9 nM and the “apparent Kd” value under setting [4] stood at 69.8 nM.

Turning to “CGCGCUGAAGGAUAUGCAUUGGACUACAUGAGGAUCACCCAUGUCCCGUCUUGUGGACCCGCAGAAGGUCACUACC”, the “apparent Kd” value runs as follows: under setting [1], 9.25 nM; under setting [2], 12 nM.

In the case of “CACUACAUGAGGAUCACCCAUGUAUACUGACGAGGACCGGUACGGCCGCCACUCGAACCGAAACCGACUUCAUUCUGUGUACCAU”, the “apparent Kd” value is, setting by setting: under setting [5], 15.4 nM; under setting [6], 16.2 nM.
